Measured values published in ChEMBL document CHEMBL1148479, “Antineoplastic agents. 520. Isolation and structure of irciniastatins A and B from the Indo-Pacific marine sponge Ircinia ramosa” (2004).
Converted amounts (≈) assume the structure as drawn.

How the values were obtained:
Assay type in all cases: functional
[1] = tested on: DU-145; assay: Compound was tested for cancer cell line growth inhibition against human prostate (DU-145) cell line
Summary of the method: (§1)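 NCI sulforhodamine B protocol. Cells in 5% fetal bovine serum/RPMI1640 are seeded in 96-well plates and incubated 24 h, then exposed to serial compound dilutions for 48 h. Cells are fixed with trichloroacetic acid, stained with SRB and read by microplate reader. GI50 is the concentration giving a 50% reduction in net protein increase, calculated from optical density.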

[2] = tested on: HUVEC; assay: Compound was tested for cancer cell line growth inhibition against human umbilical vein endothelial cells
[3] = tested on: NCI-H460; assay: Compound was tested for cancer cell line growth inhibition against lung cancer cells (NCI-H460); details: Homo sapiens; summary of the method: as §1
[4] = tested on: MCF7; assay: Compound was tested for cancer cell line growth inhibition against human breast (MCF-7) cell line; summary of the method: as §1
[5] = tested on: BXPC-3; assay: Compound was tested for cancer cell line growth inhibition against human pancreas (BXPC-3) cell line; summary of the method: as §1
[6] = tested on: KM-20L2; assay: Compound was tested for cancer cell line growth inhibition against human colon (KM20L2) cell line; summary of the method: as §1
[7] = tested on: Neisseria gonorrhoeae; assay: Compound was tested for minimum inhibitory concentration against Neisseria gonorrhoeae ATCC 49226
Summary of the method: (§2)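 Standard broth microdilution susceptibility method. The fungal test follows the M27-A yeast reference standard. MIC is the lowest concentration that inhibits all visible growth of the organism (optically clear wells).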

[8] = tested on: Cryptococcus neoformans; assay: Compound was tested for minimum inhibitory concentration against Cryptococcus neoformans ATCC 90112; summary of the method: as §2
[9] = tested on: P388; assay: Compound was tested for cancer cell line growth inhibition against murine P388 leukemia cell line; details: Mus musculus
Summary of the method: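 Murine P388 leukemia cells are grown in 10% horse serum/Fisher medium for 24 h, then incubated 48 h with serial compound dilutions. Cells are counted on a particle counter, and ED50 for growth inhibition is calculated from the counts.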

[10] = tested on: SF-268; assay: Compound was tested for cancer cell line growth inhibition against human central nervous system (SF268) cell line; summary of the method: as §1

In the case of `C=C(C)CC(OC)[C@H](O)C(=O)N[C@@H](OC)[C@@H]1C[C@@H](O)C(C)(C)[C@@H](C[C@H](O)[C@@H](C)[C@H]2Cc3c(C)c(O)cc(O)c3C(=O)O2)O1` (stereo not given in full) [IRCINIASTATIN A], the GI50 [1] is reported as 1.6 ng/mL (≈ 2.62 nM), the GI50 [2] is reported as less than 0.5 ng/mL and the GI50 [3] is reported as 0.73 ng/mL (≈ 1.2 nM). For the same compound, the GI50 [4] was 0.66 ng/mL (≈ 1.08 nM), the GI50 [5] was 0.5 ng/mL (≈ 0.82 nM) and the GI50 [6] was 2.1 ng/mL (≈ 3.44 nM). It also gave an MIC [7] of 64000 ng/mL (≈ 105000 nM), an MIC [8] of 16000 ng/mL (≈ 26200 nM) and a GI50 [9] of 6 ng/mL (≈ 9.84 nM). For the same compound, the GI50 [10] was 1.2 ng/mL (≈ 1.97 nM).
